Source: ChEMBL document CHEMBL3271997, “Reactions of 2-acyloxyisobutyryl halides with nucleosides. 6. Synthesis and biological evaluation of some 3'-acyl derivatives of 2,2'-anhydro-1-(beta-D-arabinofuranosyl)cytosine hydrochloride” (J Med Chem, 1976)
pEC50: −log10 of the molar value. Active and inactive are the calls of the source. The calls are words filed in the database; no cut-off is given here.

Key:
Vaccinia virus = experiment: Antiviral activity against Vaccinia virus IHD infected in African green monkey BGM cells after 6 days by plaque reduction assay; type: functional; settings: Orthopoxvirus vaccinia, 144 h, read-out: ED50 (the source's name)
L1210 [1] = experiment: Antitumor activity against mouse L1210 cells allografted in BDF1 mouse assessed as survival at 200 mg/kg, ip administered as single dose 24 hrs post-implantation after 30 days; type: functional, organism-based; design: dose 200 mg/kg
How it was run: (§1)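 BDF1 mice were inoculated ip with 1-2 × 10⁵ L1210 cells. After 24 h, one ip dose was given as a solution or suspension in aqueous 0.9% NaCl, 0.4% polysorbate 80, 0.5% low-viscosity Na carboxymethylcellulose and 0.9% benzyl alcohol. Mice were followed for 30 days, with 8-10 per group. The read-out is % increase in life span versus infected controls, plus the count of 30-day survivors.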

Herpesviridae sp. = experiment: Antiviral activity against Herpes simplex virus HF infected in African green monkey BGM cells after 6 days by plaque reduction assay; type: functional; settings: 144 h, read-out: ED50 (the source's name)
How it was run: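 Quantitative plaque reduction assay. Confluent BGM monolayers were infected with 100-200 pfu of HSV (HF strain) and overlaid with 1.25% agar in MEM with 2.0% bovine serum containing graded compound concentrations. A second overlay with neutral red (1:20000) was added on day 4, and plaques were counted on day 6. ED50, the μM concentration giving 50% plaque reduction, was taken from a probability plot of % inhibition against concentration.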

HeLa = experiment: Cytotoxicity against human HeLa cells after 48 hrs by Coulter counting analysis; type: functional; settings: read-out: ED50 (the source's name)
How it was run: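 HeLa cells (10⁵) were grown for 2 days at 37° in MEM with 10% bovine serum. The medium was then replaced with fresh medium containing serial compound dilutions. After 48 h, cells were dispersed with 0.02% trypsin and 0.04% versene and counted on a Coulter counter. The result is expressed as ED50 in μg/ml.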

L1210 [2] = experiment: Antitumor activity against mouse L1210 cells allografted in BDF1 mouse assessed as increase in life span at 200 mg/kg, ip administered as single dose 24 hrs post-implantation measured up to 30 days relative to control; type: functional; settings: route intraperitoneal
How it was run: (§2)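 BDF1 mice inoculated ip with 1-2 × 10⁵ L1210 cells; 24 h later a single ip dose given as solution or suspension in aqueous 0.9% NaCl, 0.4% polysorbate 80, 0.5% low-viscosity sodium carboxymethylcellulose, 0.9% benzyl alcohol. Mice held on normal diet for 30 days. Groups of eight to ten animals; percent increase in life span versus untreated infected controls, with 30-day survivors counted.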

L1210 [3] = experiment: Antitumor activity against mouse L1210 cells allografted in BDF1 mouse assessed as increase in life span at 1000 mg/kg, ip administered as single dose 24 hrs post-implantation measured up to 30 days relative to control; type: functional; settings: route intraperitoneal; how it was run: as §2
L1210 [4] = experiment: Antitumor activity against mouse L1210 cells allografted in BDF1 mouse assessed as survival at 1000 mg/kg, ip administered as single dose 24 hrs post-implantation after 30 days; type: functional, organism-based; design: dose 1000 mg/kg; how it was run: as §1
L1210 [5] = experiment: Antitumor activity against mouse L1210 cells allografted in BDF1 mouse assessed as increase in life span at 500 mg/kg, sc administered 10 days prior to infection relative to control; type: functional; settings: route subcutaneous
How it was run: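 Single subcutaneous dose given 10 days before infection of mice with L1210 cells; activity expressed as percent increase in life span relative to untreated controls.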

[6] = test system: unidentified influenza virus; experiment: Antiviral activity against Influenza virus […] infected in monkey LLC-MK2 cells after 5 days by pulp disk diffusion assay; type: functional, organism-based
How it was run: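 Pulp disk diffusion screen: LLCMK2 cells infected with 200 pfu influenza Ao/WSN in presence of trypsin; filter paper disk loaded with 50 μg compound; antiviral activity read as diameter of plaque-inhibition zone on day 5.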

Mus musculus = experiment: Toxicity in BDF1 mouse allografted with mouse L1210 cells at 3000 mg/kg, ip; type: organism-based; design: dose 3000 mg/kg, route intraperitoneal; settings: in vivo; how it was run: as §1
BGM = experiment: Antiviral activity against Poliovirus type 1 Mahoney infected in African green monkey BGM cells after 5 days by pulp disk diffusion assay; type: functional, cell-based; settings: Human poliovirus 1 Mahoney
How it was run: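 Pulp disk diffusion screen: BGM African green monkey kidney cells infected with 200 pfu Mahoney type I poliovirus; filter paper disk loaded with 50 μg compound; antiviral activity read as diameter of plaque-inhibition zone on day 5.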

L1210 [7] = experiment: Antitumor activity against mouse L1210 cells allografted in BDF1 mouse assessed as survival at 500 mg/kg, ip administered as single dose 24 hrs post-implantation after 30 days; type: functional, organism-based; design: dose 500 mg/kg; how it was run: as §1
L1210 [8] = experiment: Antitumor activity against mouse L1210 cells allografted in BDF1 mouse assessed as increase in life span at 2000 mg/kg, ip administered as single dose 24 hrs post-implantation measured up to 30 days relative to control; type: functional; settings: route intraperitoneal; how it was run: as §2
Measles morbillivirus = experiment: Antiviral activity against Measles virus infected in African green monkey BGM cells after 5 days by pulp disk diffusion assay; type: functional, organism-based
How it was run: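 Preliminary pulp disk diffusion screen. BGM cells were infected with 200 pfu of measles virus. A filter paper disk impregnated with 50 μg of compound was applied. Activity was scored as the diameter of the zone of plaque inhibition on day 5.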

SMILES	pEC50 (Vaccinia virus)	Activity (L1210 [1])	pEC50 (Herpesviridae sp.)	EC50 (HeLa) [µg/mL]	ILS at 200 mg/kg (L1210 [2]) [%]	ILS at 1000 mg/kg (L1210 [3]) [%]	Activity (L1210 [4])	ILS at 500 mg/kg (L1210 [5]) [%]	Activity [6]	Activity (Mus musculus)	Activity (BGM)	Activity (L1210 [7])	ILS at 2000 mg/kg (L1210 [8]) [%]	Activity (Measles morbillivirus)
CCCCCCCCCC(=O)O[C@H]1[C@@H]2Oc3nc(=N)ccn3[C@@H]2O[C@@H]1CO.Cl	6.82	inactive	5.98	0.2	35									
CCCCCCCCC(=O)O[C@H]1[C@@H]2Oc3nc(=N)ccn3[C@@H]2O[C@@H]1CO.Cl	6.54	inactive	6.40	0.05	33									
CCC(=O)O[C@H]1[C@@H]2Oc3nc(=N)ccn3[C@@H]2O[C@@H]1CO.Cl	6.22	inactive	5.59	0.1	29									
Cl.N=c1ccn2c(n1)O[C@H]1[C@H](OC(=O)c3ccccc3)[C@@H](CO)O[C@H]12	5.23	inactive	5.09	0.2	17									
CCCCCCCCCCCCCCCCCCCC(=O)O[C@H]1[C@@H]2Oc3nc(=N)ccn3[C@@H]2O[C@@H]1CO.Cl	< 4.52		< 4.52	0.22	> 281	> 266	Active							
CCCCCCCCCCCCCC(=O)O[C@H]1[C@@H]2Oc3nc(=N)ccn3[C@@H]2O[C@@H]1CO.Cl	6.47	inactive	5.87	0.2	100	> 280	Active	64						
CCCCCCCCCCCCCCCCCC(=O)O[C@H]1[C@@H]2Oc3nc(=N)ccn3[C@@H]2O[C@@H]1CO.Cl	5.80	inactive	5.26	0.22	115	> 257	Active							
Cl.N=c1ccn2c(n1)O[C@H]1[C@H](OC(=O)Cc3ccccc3)[C@@H](CO)O[C@H]12	6.25	inactive	6.25	0.07	33									
CCCCCCCC/C=C\CCCCCCCCCCCC(=O)O[C@H]1[C@@H]2Oc3nc(=N)ccn3[C@@H]2O[C@@H]1CO.Cl	4.52		< 4.52	0.18	> 269									
CCCCCCCCCCCCCCCCCCCCCC(=O)O[C@H]1[C@@H]2Oc3nc(=N)ccn3[C@@H]2O[C@@H]1CO.Cl	4.73		< 4.52	0.38	> 169	> 240								
Cl.N=c1ccn2c(n1)O[C@H]1[C@H](O)[C@@H](CO)O[C@H]12 [ANCITABINE HYDROCHLORIDE]	6.39	inactive	6.15	0.05	25	89	inactive		inactive	Toxic	inactive	inactive	> 151	inactive
CCCCCCCC/C=C/CCCCCCCC(=O)O[C@H]1[C@@H]2Oc3nc(=N)ccn3[C@@H]2O[C@@H]1CO.Cl	6.05		5.72	0.09	> 162									
